Assay outcomes (PubChem BioAssay)
In the library only some 2.1% were active in any assay of this set; here they are far more common.
Ba/F3 V617F tox – lowers viability of Ba/F3 cells expressing EpoR and JAK2V617F; ATP luminescence; inhibition, % at 5.6 µM; hit rate 1.1% among 220,000; AID 1446;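 active means inhibition above the campaign mean plus 3 SD over all tested compounds, cut at about 24% in these data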;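 further: cytokine-independent growth of Ba/F3 cells driven by EpoR plus mutant JAK2; 0% = DMSO-treated cells and 100% = JAK inhibitor I control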
IEC-6 tox – counter-screen for KLF5 inhibitors: cytotoxicity in IEC-6 cells | IEC-6 cytotoxicity, luminescence viability | inhibition, % at 5 µM | hit rate 0.78% among 290,000 | AID 1825; in the data active means inhibition above about 22%;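 further: 0% = plate median of test compound wells and 100% = cytotoxic reference compound wells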
b-catenin transl – beta-catenin nuclear translocation modulation. HeLa beta-catenin nuclear translocation, immunofluorescence imaging. nuclear translocation activity, % at 5 µM. hit rate 0.3% among 190,000;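 active means nuclear translocation activity above 50% at 5 µM, with a well cell count of 50 or more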;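 further: per-cell ratio of nuclear to cytoplasmic median beta-catenin stain intensity; plate controls were DMSO negative control for no effect and GSK-3 inhibitor IX positive control for full effect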
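System: Human HeLa cells, endogenous beta-catenin | Compound dosing: 5 µM primary, 0.02–20 µM confirmation | Timing: 24 h compound exposure at 37°C, 5% CO2 | Measured by: Fluorescence imaging of beta-catenin antibody stain plus DAPI | Read-out basis: % activation of per-cell nuclear versus cytoplasmic median beta-catenin signal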
KLF5 inhibitor – inhibitors of KLF5 expression | DLD-1 KLF5 promoter-luciferase reporter, luminescence | inhibition, % at 5 µM | hit rate 0.23% among 290,000 | AID 1700;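 active means inhibition above a per-plate limit of that plate's mean compound inhibition plus 3 SD, cut at about 60% in these data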;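 further: 0% = DMSO wells and 100% = LY294002 at 200 µM; higher means less KLF5 promoter-driven luciferase light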
MT stabilize HCS – stabilizes microtubules in HeLa cells | AID 2205 | hit rate 0.83% among 200,000 | % tubulin-high responders, % at 10 µM | HeLa tubulin immunostaining HCS, 24 h; share of cells brighter than vehicle mean+2SD;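 active means plate Z-score above 3 for both tubulin-high and condensed-nucleus cell shares, with cell loss under 80%, at 10 µM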;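 further: anti alpha tubulin signal scored within the nucleus-defined area of each cell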
BaF3 parental – reduces parental Ba/F3 cell viability, JAK2V617F counter-screen | CellTiter-Glo ATP luminescence | inhibition, % at 5.6 µM | hit rate 1.1% among 220,000 | AID 1486;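 active means inhibition above a per-campaign cutoff, the mean inhibition of all tested compounds plus 3 SD, cut at about 27% in these data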;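 further: 0% = DMSO wells and 100% = JAK Inhibitor I control wells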
* marks the source's active call; other numbers are inactive results; / = no result given.

SMILES	Ba/F3 V617F tox	IEC-6 tox	b-catenin transl	KLF5 inhibitor	MT stabilize HCS	BaF3 parental
COc1ccc(C(=O)Nc2ccccc2C(=O)O)cc1Cl	1	3	-1	-130	2	9
Cc1c(C(=O)O)[nH]c2c1C(=O)CC(c1ccccc1)C2 (configuration not stated)	-2	3	0	-1	3	2
Cn1c(=O)c2c(nc(NCCNC(=O)c3ccco3)n2Cc2ccc(Cl)cc2Cl)n(C)c1=O	0	-2	-4	-12	1	6
O=C(N/N=C/c1cccc2ccccc12)c1n[nH]c2c1CCCC2	-2	2	9	-18	31*	9
CCOC(=O)c1c(C)[nH]c(C(=O)N/N=C/c2ccc(Br)cc2)c1C	73*	85*	121*	72*	8	78*
COc1cccc(-c2cc(C(=O)Nc3cc(OC)c(OC)c(OC)c3)no2)c1	-3	9	/	-9	49*	5
COc1cc(C(=O)Nc2ccc(Br)cc2C(=O)c2cc(OC)c(OC)c(OC)c2)cc(OC)c1OC	-4	4	4	-38	34*	-3
O=C(O)c1ccc(S(=O)(=O)N2CCC(NC(=O)C3CCCCC3)CC2)cc1	/	-1	/	-28	/	/
Cc1cc(NC(=O)CSc2nccn2-c2cccc(Cl)c2)no1	/	-5	/	-34	/	/
CN1/C(=C\C(=O)Nc2cccnc2)c2ccccc2CC1(C)C	-2	-2	-2	11	4	36*
O=C(Nc1nnc(-c2ccc3c(c2)CCCC3)o1)c1c(F)cccc1F	-3	1	-1	-8	3	61*
COCCN(Cc1cc2cc(C)cc(C)c2nc1Cl)C(=O)Nc1ccccc1	-1	-4	0	3	34*	7
COc1cccc(C2CC(=O)Nc3cc4c(cc32)OCCO4)c1OC(C)C (configuration not stated)	-1	6	0	6	5	1
O=C(Nc1ccc(Br)cn1)c1ccc2nccnc2c1	-5	-3	/	-61	12*	4
O=[N+]([O-])c1ccccc1C1Nc2cccc3cccc(c23)N1	79*	11	0	10	2	100*
Clc1ccc(-c2c[n+](Cc3ccc(Cl)cc3Cl)c3n2CCCCC3)cc1	73*	6	-1	0	/	73*
COc1cccc(NC(=O)N2CCC(n3nnc4ccccc43)CC2)c1	4	2	0	20	5	5
NS(=O)(=O)c1ccc(Oc2ccc(S(N)(=O)=O)cc2)cc1	6	-2	-3	-45	3	9
CC#CC[N+](C)(C)CCCCCCCCCC	95*	10	2	5	/	79*
O=C(CSc1nnc(CNC(=O)c2c(F)cccc2Cl)o1)NCCc1ccccc1	/	5	/	-19	/	/
COc1cc(-c2cc(C(=O)N3CCN(c4ccccn4)CC3)c3ccccc3n2)cc(OC)c1OC	3	33*	/	2	4	4
O=C1C(Cl)=C(Nc2ccc3cn[nH]c3c2)C(=O)c2ccccc21	98*	101*	6	-28	/	107*
O=C(CSc1ncnc2nc[nH]c12)c1ccc([N+](=O)[O-])cc1	36*	15	-2	-2	/	23
COc1ccccc1N1CCN(C(c2cccs2)C(C)NC(=O)C(=O)N2CCOCC2)CC1 (configuration not stated)	/	-2	/	-19	/	/
Cc1ccc(C(=O)Nc2ccc3c(c2)OCCO3)c(C)c1	/	9	/	65*	/	/
SMILES	Ba/F3 V617F tox	IEC-6 tox	b-catenin transl	KLF5 inhibitor	MT stabilize HCS	BaF3 parental
COc1ccc(C(=O)NN=C2CCCC2)cc1OC	/	8	/	-32	/	/
c1ccc2c(c1)CC1(CCCC1)N=C2N1CCOCC1	-4	-6	0	-22	/	1
COc1ccc(OC)c(Nc2cc(C)c3ccccc3n2)c1	/	2	/	65*	/	/
CCCCC(=O)NC(c1ccc(Cl)cc1Cl)c1ccc2cccnc2c1O (configuration not stated)	/	7	/	45	/	/
CCn1cc(C(=O)OCC(=O)N(C)Cc2ccccc2)c(=O)c2ccc(C)nc21	-1	-6	/	21	3	3
Cc1nc(NC(=O)COC(=O)c2cc3c(s2)CCC(C)C3)c(Cl)cc1Cl (configuration not stated)	-6	-3	-2	-37	2	1
COc1ccc(NC(=O)c2c(Cl)n(C)c3ccccc23)cc1	3	15	3	-29	49*	4
COc1ccc(/C=N/NC(=O)CCC(=O)Nc2ccccc2)cc1OC	-3	-2	0	-10	2	1
CNC(=S)N/N=C(\C)c1ccc(N2CCOCC2)cc1	96*	4	1	22	4	41*
COc1ccc(-n2cc(C#N)c(=O)n(Cc3ccc(F)cc3)c2=O)cc1	-2	0	31	22	24*	4
O=C1Nc2cc(Cl)c(Cl)cc2N(O)N1c1ccc(Cl)c(Cl)c1	-1	4	0	12	2	0
COc1ccc2[nH]c(C(=O)N/N=C/c3ccccc3OC)cc2c1	/	5	/	29	/	/
O=[N+]([O-])c1cccc(-c2nnc(C3CC3)o2)c1	-6	-4	-1	-23	/	35*
O=C(CSc1nc(-c2ccco2)cc(C(F)(F)F)n1)Nc1ccc2c(c1)CCC2	-7	-9	3	16	47*	0
CCCN(CCC)C1=CC(=[N+]2CCCC2)CC(C)(C)C1	88*	20	1	-9	3	72*
CN(C)C1CCN(C(=O)c2cccc(OC3CCN(S(=O)(=O)N(C)C)CC3)c2)C1 (configuration not stated)	/	-1	/	-24	/	/
CCCN1CCCc2cc(CN)ccc21	63*	6	0	-13	2	63*
COc1ccc2[nH]cc(S(=O)(=O)c3ccc(C)cc3)c2c1	0	6	-1	11	3	-1
NC(=O)c1oc2ccccc2c1NC(=O)c1ccc(F)cc1	-5	5	-1	11	10	0
CCOC(=O)C1(Cc2ccc(Cl)cc2)CCN(Cc2cn(CC)nc2C)CC1	-2	-2	1	-49	/	3
